A selection: hits, their analogues and other compounds. The true share with any hit is near 1.2%.
HKDC1 inh: HKDC1 (human) hexokinase inhibition | Q2TB90 | recombinant HKDC1, G6PDH/diaphorase resazurin coupled fluorescence | inhibition, % at 20 µM | actives 0.16% (n = 340,000);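 active = inhibition above about 35% when tested at 20 µM, limit read from the data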;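 also: plate controls were DMSO wells with enzyme for no effect and DMSO wells lacking enzyme for full effect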
Target sequence (Q2TB90 whole entry, looked up): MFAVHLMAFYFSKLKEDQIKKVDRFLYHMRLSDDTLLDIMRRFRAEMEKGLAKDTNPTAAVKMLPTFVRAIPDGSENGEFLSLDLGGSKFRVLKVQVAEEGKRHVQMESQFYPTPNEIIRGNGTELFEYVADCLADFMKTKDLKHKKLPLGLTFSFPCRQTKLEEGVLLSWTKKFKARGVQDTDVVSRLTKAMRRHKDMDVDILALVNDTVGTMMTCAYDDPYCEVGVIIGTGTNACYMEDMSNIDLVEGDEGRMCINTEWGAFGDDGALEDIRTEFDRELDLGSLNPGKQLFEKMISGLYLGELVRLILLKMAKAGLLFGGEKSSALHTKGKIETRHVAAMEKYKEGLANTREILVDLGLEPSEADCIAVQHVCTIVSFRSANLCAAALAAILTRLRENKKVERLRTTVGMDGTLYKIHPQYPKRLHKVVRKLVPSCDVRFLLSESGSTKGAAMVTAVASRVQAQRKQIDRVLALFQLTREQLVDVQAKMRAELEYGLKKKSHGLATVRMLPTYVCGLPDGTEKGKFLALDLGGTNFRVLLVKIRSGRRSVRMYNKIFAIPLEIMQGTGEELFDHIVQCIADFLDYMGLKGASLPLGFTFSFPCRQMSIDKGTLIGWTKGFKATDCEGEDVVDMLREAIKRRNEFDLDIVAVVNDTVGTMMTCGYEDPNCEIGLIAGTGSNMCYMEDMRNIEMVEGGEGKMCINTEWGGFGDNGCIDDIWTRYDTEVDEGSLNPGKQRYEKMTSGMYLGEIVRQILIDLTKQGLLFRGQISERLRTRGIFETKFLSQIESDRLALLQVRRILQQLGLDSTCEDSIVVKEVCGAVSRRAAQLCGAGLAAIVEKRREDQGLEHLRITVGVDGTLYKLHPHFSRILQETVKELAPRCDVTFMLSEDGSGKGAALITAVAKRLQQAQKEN
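Incubation: 90 min at room temperature in dark / Material: recombinant HKDC1 (HK5) hexokinase enzyme, produced in-house / Quantity: enzyme 5 µg/mL final / Compound: one dose of 20 µM, 1% DMSO / Reagent: glucose and ATP substrates / Buffer or medium: Tris pH 8.0 buffer with MgCl2, Tween-20, BSA, BME / Technique: resorufin fluorescence at 613 nm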
G6PDH counter-1: counter-screen for G6PDH assay hits: L. mesenteroides G6PDH inhibition; actives 0.12% (n = 200,000); inhibition, % at 5 µM; Purified L. mesenteroides G6PDH, diaphorase/resazurin coupled fluorescence, 45 min; AID 1020; in the data active = inhibition above about 50%
Diaph inh CS: counter-screen for diaphorase-based assays: diaphorase inhibitors and chemical oxidizers | diaphorase resazurin-to-resorufin fluorescence, NADH, 16 min; bacterial (C. kluyveri) enzyme, not human | inhibition, % at 20 µM | actives 0.69% (n = 190,000) | AID 1217;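 active = primary screen inhibition at 20 µM above a set limit, cut at about 50% in these data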;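 also: plate controls were DMSO with full reaction for no effect and wells lacking NADH for full effect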
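Benchmarks: positive control wells lacking NADH, neutral wells with DMSO only. System: bacterial diaphorase enzyme (C. kluyveri). Input: 0.14 U/mL diaphorase, enzyme working solution. Detection: resorufin fluorescence, excitation 544 nm, emission 590 nm. Times: 16-min room-temperature incubation before reading.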
PfG6PD inh: PfG6PD (Plasmodium falciparum) enzyme inhibition. PfGluPho enzyme, NADPH resazurin-diaphorase fluorescence. inhibition, % at 20 µM. actives 0.78% (n = 350,000);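 active = inhibition reaching at least a set limit at 20 µM in the primary screen, cut at about 59% in these data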;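 also: 0% = DMSO wells with substrate and 100% = DMSO wells lacking glucose-6-phosphate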
TbHK1 inh: T. brucei hexokinase 1 inhibition; AID 1430; recombinant TbHK1, G6PDH-coupled NADH A340; inhibition, % at 10 µM; actives 0.11% (n = 220,000);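 active = inhibition of 50% or more in the single-dose primary screen; inactive = inhibition below 50%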
G6PDH counter-2: Leuconostoc glucose-6-phosphate dehydrogenase inhibition, counter-screen; shares compounds with TbHK1 inh; purified G6PDH, NADH absorbance, 1 h; inhibition, % at 10 µM; actives 7% (n = 210); AID 2516;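 active = at least 50% inhibition in the glucose-6-phosphate dehydrogenase coupled counterscreen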
TbHK1 rescreen: T. brucei hexokinase 1 inhibition, rescreen. recombinant TbHK1, G6PDH-coupled NADH A340 absorbance. inhibition, % at 10 µM. shares compounds with TbHK1 inh. actives 10% (n = 210);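 active = inhibition of at least 50% in both of the two screening runs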;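 also: 0% and 100% set by the maximum and minimum signal control wells on each plate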
Active calls of the source: *; . = not tested or not shown.

SMILES	HKDC1 inh	G6PDH counter-1	Diaph inh CS	PfG6PD inh	TbHK1 inh	G6PDH counter-2	TbHK1 rescreen
COc1cccc(C(=O)N2CCSC2=S)c1	-2.5	-0.2	4.9	-23.7	56.9*	-18.3	-5.7
CCN1/C(=C/C=C/c2oc3ccc4ccccc4c3[n+]2CC)Oc2ccc3ccccc3c21	50.8*	2.5	-24.6	60.4*	99.6*	131.9*	84.6*
CC1(C)CCC(=O)N2CC[C@H]3c4cc5ccccc5nc4C[C@@H]1[C@H]32	-2.9	.	.	-6.5	.	.	.
CN(C)C=Nc1ccccc1C1C=NNC1=O (stereo not drawn)	.	.	.	.	30.2	.	.
CCOc1ccc(NC(N)=O)cc1	-14.4	4.9	8.7	-2.3	60.5*	-0.6	4.4
CC1(C(=O)CSc2n[nH]c(-c3ccccc3Cl)n2)CCC(=O)O1 (stereo not drawn)	.	-1.9	9.2	.	66.8*	-11.2	-1.8
O=C(c1ccco1)N1CCN(C(=S)NCc2ccc(F)cc2)CC1	-6.4	.	.	13.8	.	.	.
O=C(CCC(=O)Nc1ccc(Oc2ccccc2)cc1)NCCO	-1.1	2.5	13.8	-8.0	50.3*	-9.8	1.6
O=C(O)CCN=C1CCCc2ccccc2N1	0.4	17.2	1.3	-17.1	53.7*	-0.6	3.8
O=C(NN=C1CCCC1)c1cc(Cl)cc(Cl)c1O	5.6	.	.	-15.9	.	.	.
CCN(C[C@H]1N[C@@](CC)(C(=O)OC)[C@H]2C(=O)N(C)C(=O)[C@@H]12)C(=O)NC(C)C	-3.1	.	.	12.1	.	.	.
Cc1ccc(NC(=O)c2cc(NC(=O)c3ccco3)ccc2N2CCOCC2)cc1	0.8	-1.9	7.8	2.5	-6.3	.	.
CC(OC(=O)c1ccc(Cl)nc1)C(=O)NC1(C#N)CCCCC1 (stereo not drawn)	-6.5	.	.	-10.9	.	.	.
Cc1cccc(C(=O)NC(=S)NNC(=O)c2ccc(Cl)cc2)c1	-11.5	-6.3	47.6	-10.7	62.1*	-44.4	-38.7
COc1ccc(C2(C)NC(=O)N(Cc3cc(Cl)cc4c3OCOC4)C2=O)cc1OC (stereo not drawn)	-5.1	2.1	7.8	-16.2	52.9*	-7.9	-0.7
CCc1ccc(NC(=O)Nc2cc(C(=O)O)ccc2N2CC3CC(C2)c2cccc(=O)n2C3)cc1 (stereo not drawn)	-1.1	.	.	19.6	.	.	.
CCC(C)Sc1nc2c(c(=O)[nH]c(=O)n2C)n1C (stereo not drawn)	-4.0	4.7	9.8	4.6	50.0*	-0.3	8.4
O=C(O)c1cc(NC(=O)c2ccc(Cl)c([N+](=O)[O-])c2)cc(C(=O)O)c1	-3.1	8.1	5.3	4.8	0.9	.	.
NC(=O)C1CCN(C(=O)CN(c2cccc(C(F)(F)F)c2)S(=O)(=O)c2ccccc2)CC1	-9.0	2.1	11.4	-12.9	51.7*	-7.1	0.3
COC(=O)c1cc(S(=O)(=O)NCc2cccs2)c[nH]1	-4.1	.	.	-15.1	.	.	.
CC(=O)N1CCOc2ccc(S(=O)(=O)N3CCC(C)CC3)cc21	-4.6	.	.	1.3	.	.	.
COC(=O)C1(S(=O)(=O)c2ccc(C)cc2)CCOCC1	-11.0	7.2	17.4	-3.4	62.2*	-9.4	1.0
CCOCCOC(=O)c1ccc(NC(=O)c2cc3ccccc3o2)cc1	-2.1	.	.	49.7	.	.	.
O=C1CCC(C(=O)NCCCn2ccnc2)N1 (stereo not drawn)	-8.0	-9.0	13.7	6.8	58.1*	-0.8	1.8
Cc1ccc(NC(=O)c2cc(-n3cnnc3)ccc2Cl)cc1	0.6	9.9	6.7	-10.3	4.4	.	.
SMILES	HKDC1 inh	G6PDH counter-1	Diaph inh CS	PfG6PD inh	TbHK1 inh	G6PDH counter-2	TbHK1 rescreen
Cc1cc(=O)[nH]c(N/N=C/c2c(O)n(-c3ccccc3)c(=O)c3ccccc23)n1	-25.4	23.6	49.5	4.1	55.6*	-57.1	-23.1
COc1cc(-c2nnn(CC(=O)NC3CCS(=O)(=O)C3)n2)ccc1OCc1ccccc1 (stereo not drawn)	9.1	2.9	11.2	-4.8	66.2*	-38.4	0.7
CCOc1cccc2c1OC1(C)CC2NC(=O)N1c1cccc(F)c1 (stereo not drawn)	-1.7	4.4	5.7	22.1	56.9*	-4.8	-1.2
CCOC(=O)c1c(C)c(C(=O)NCc2cccnc2)c(C)n1C	-3.2	-1.4	1.4	-9.5	62.8*	-1.5	1.4
O=C(OCC(=O)N1CCNC1=O)c1ccccc1Cl	.	.	.	-1.7	.	.	.
CCn1cc(/C=C(\NC(=O)c2ccccc2)C(=O)NCCCn2ccnc2)c2ccccc21	.	.	.	17.8	.	.	.
Cc1ccc2c(c1)N(CC(=O)NC1CCCc3ccccc31)C(=O)CO2 (stereo not drawn)	-12.7	-3.4	8.4	-8.5	66.2*	0.6	-1.4
Cc1nn(C)c(C)c1C(=O)NN	-3.9	-2.3	16.3	-21.4	53.7*	-1.8	1.6
C[C@@H]1CN([C@@H](C)CO)S(=O)(=O)c2ccc(-c3ccccc3)cc2O[C@@H]1CN(C)Cc1ccccc1C(=O)O	.	.	.	10.6	.	.	.
O=c1nc2c(O)cccn2c2c1c(=O)[nH]c1ccccc12	17.4	-8.2	74.7*	44.1	55.6*	44.7	69.5*
C/C(=C/CCC(C)[C@H]1CC[C@@]2(C)C3=C(CC[C@]12C)[C@@]1(C)CCC(=O)C(C)(C)[C@@H]1CC3)C(=O)O (stereo partly drawn)	24.3	14.9	9.6	-30.5	67.2*	-42.3	86.3*
O=P(c1ccccc1)(c1ccccc1)C(O)c1ccc(Br)cc1 (stereo not drawn)	-6.2	.	.	-5.5	.	.	.
COc1ccc(CC/C(=N\O)C2(O)CCCCC2)cc1	-5.2	8.0	16.8	-7.5	73.7*	-4.0	3.6
O=C1c2ccccc2C(=O)c2c1cccc2N1CCCC1	22.8	15.9	22.1	-10.9	-5.9	.	.
Cn1nc(-c2ccc(Cl)cc2)nc2c(=O)n(C)c(=O)nc1-2	.	61.4*	-35.3	.	79.3*	65.8*	56.5*
CCC(=O)Nc1nc2ccccc2n1Cc1ccc(Cl)cc1	-19.7	-2.4	-9.0	-12.5	-8.9	.	.
O=C1OC(N2CCN(C(=O)C3CCCO3)CC2)c2ccccc21 (stereo not drawn)	-2.7	3.2	5.4	-0.2	62.8*	-2.7	2.8
N#Cc1c(SCC(=O)Nc2nc3ccccc3s2)sc2c(O)cc(=O)[nH]c12	27.7	.	.	11.8	.	.	.
COc1ccc(CCCC(=O)N/N=C/c2cccc(OC)c2O)cc1C	-5.1	5.9	24.4	0.0	63.4*	-9.2	6.0
O=C(CSc1nnc(COc2ccccc2)o1)NCCc1ccccc1	1.1	-6.8	16.9	2.2	73.4*	-8.6	-22.3
Nc1nc2ccc(C(=O)Nc3ccc(N4CCOCC4)cc3)cc2s1	0.8	.	.	16.7	.	.	.
C[C@@H]1CN([C@H](C)CO)C(=O)CCCn2nncc2CO[C@H]1CN(C)Cc1ccc(O)cc1	.	.	.	-0.7	.	.	.

Source: PubChem BioAssay
